{"source": "ChEMBL document CHEMBL4118021", "about": "“Studies of TAK1-centered polypharmacology with novel covalent TAK1 inhibitors” (Bioorg Med Chem, 2017)", "key": {"[1]": {"target": "Ribosomal protein S6 kinase alpha-4 (Homo sapiens) (UniProt O75676)", "assay": "Inhibition of MSK2 domain1 in human SKCO1 cells at 1 uM after 4 hrs using biotin labeled DLKLENVLLDSEGHIVLTDFGLSK probe by mass-spectrometric analysis relative to control", "format": "cell-based"}, "[2]": {"target": "Cyclin-dependent kinase 2 (Homo sapiens) (UniProt P24941)", "assay": "Inhibition of CDK2 in human SKCO1 cells at 1 uM after 4 hrs using biotin labeled DLKPQNLLINTEGAIK probe by mass-spectrometric analysis relative to control", "format": "cell-based"}, "[3]": {"target": "T1, Serine/threonine-protein kinase TAO1 (Homo sapiens) (UniProt Q7L7X3)", "T1 sequence (whole entry)": "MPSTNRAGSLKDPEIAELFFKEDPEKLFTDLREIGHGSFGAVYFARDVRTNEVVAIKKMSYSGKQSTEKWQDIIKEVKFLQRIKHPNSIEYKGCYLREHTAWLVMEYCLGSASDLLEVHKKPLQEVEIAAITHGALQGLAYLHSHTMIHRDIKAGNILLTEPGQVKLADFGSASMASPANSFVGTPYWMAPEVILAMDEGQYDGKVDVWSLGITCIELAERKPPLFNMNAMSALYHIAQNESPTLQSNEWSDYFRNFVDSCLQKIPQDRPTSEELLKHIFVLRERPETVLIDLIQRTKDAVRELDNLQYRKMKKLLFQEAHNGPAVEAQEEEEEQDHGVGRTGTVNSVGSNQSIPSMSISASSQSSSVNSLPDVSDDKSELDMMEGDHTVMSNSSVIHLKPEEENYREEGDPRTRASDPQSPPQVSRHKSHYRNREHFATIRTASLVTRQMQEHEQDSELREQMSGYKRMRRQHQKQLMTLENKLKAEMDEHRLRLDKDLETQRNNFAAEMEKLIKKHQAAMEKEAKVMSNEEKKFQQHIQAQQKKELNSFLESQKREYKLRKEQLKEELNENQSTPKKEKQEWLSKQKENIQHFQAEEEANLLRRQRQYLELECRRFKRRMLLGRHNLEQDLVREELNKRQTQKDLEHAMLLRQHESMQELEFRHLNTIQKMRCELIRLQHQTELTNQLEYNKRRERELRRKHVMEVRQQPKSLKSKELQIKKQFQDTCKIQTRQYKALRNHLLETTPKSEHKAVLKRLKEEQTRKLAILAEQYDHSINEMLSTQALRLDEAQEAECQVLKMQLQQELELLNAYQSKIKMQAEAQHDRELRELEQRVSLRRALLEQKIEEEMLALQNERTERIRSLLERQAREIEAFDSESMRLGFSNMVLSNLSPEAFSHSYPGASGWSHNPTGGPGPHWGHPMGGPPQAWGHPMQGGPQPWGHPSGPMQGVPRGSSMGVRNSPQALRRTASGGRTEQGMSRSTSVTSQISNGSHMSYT", "assay": "Inhibition of TAO1 in human SKCO1 cells at 1 uM after 4 hrs using biotin labeled DIKAGNILLTEPGQVK probe by mass-spectrometric analysis relative to control", "format": "cell-based", "how_it_was_run": "(§1)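 Live SK-CO-1 cells exposed to compound at 1 μM or DMSO for 4 h (KiNativ). Lysates then labeled with lysine-reactive ATP/ADP-biotin probe, and probe-labeled kinase peptides quantified by mass spectrometry. Percent inhibition of probe-dependent recovery calculated relative to DMSO-treated cells.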"}, "[4]": {"target": "5'-AMP-activated protein kinase catalytic subunit alpha-2 (Homo sapiens) (UniProt P54646)", "sequence (P54646 whole entry, looked up)": "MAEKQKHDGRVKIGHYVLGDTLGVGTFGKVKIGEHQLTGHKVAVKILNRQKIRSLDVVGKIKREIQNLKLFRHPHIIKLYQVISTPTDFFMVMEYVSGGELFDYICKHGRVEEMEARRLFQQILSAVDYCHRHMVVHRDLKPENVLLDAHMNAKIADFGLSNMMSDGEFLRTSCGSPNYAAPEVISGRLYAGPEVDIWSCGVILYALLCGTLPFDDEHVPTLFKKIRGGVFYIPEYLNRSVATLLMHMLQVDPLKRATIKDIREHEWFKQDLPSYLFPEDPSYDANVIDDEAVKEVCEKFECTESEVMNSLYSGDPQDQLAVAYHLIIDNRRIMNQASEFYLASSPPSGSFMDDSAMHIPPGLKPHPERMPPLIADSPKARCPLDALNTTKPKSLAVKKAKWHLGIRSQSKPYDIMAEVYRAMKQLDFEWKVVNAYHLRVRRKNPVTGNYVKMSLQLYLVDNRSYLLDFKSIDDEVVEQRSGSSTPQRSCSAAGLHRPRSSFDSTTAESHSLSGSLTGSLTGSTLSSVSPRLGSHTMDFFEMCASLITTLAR", "assay": "Inhibition of AMPKa2 in human SKCO1 cells at 1 uM after 4 hrs using biotin labeled DLKPENVLLDAHMNAK probe by mass-spectrometric analysis relative to control", "format": "cell-based", "how_it_was_run": "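Live SK-CO-1 cells were treated 4 h with compound at 1 μM or DMSO, then lysed. Lysates were labeled with a lysine-reactive ATP/ADP-biotin probe and analysed by mass spectrometry. Percent inhibition is the loss of probe-dependent recovery of the kinase peptide relative to DMSO.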"}, "[5]": {"target": "Fibroblast growth factor receptor 1 (Homo sapiens) (UniProt P11362)", "sequence (P11362 22-822 limits assumed)": "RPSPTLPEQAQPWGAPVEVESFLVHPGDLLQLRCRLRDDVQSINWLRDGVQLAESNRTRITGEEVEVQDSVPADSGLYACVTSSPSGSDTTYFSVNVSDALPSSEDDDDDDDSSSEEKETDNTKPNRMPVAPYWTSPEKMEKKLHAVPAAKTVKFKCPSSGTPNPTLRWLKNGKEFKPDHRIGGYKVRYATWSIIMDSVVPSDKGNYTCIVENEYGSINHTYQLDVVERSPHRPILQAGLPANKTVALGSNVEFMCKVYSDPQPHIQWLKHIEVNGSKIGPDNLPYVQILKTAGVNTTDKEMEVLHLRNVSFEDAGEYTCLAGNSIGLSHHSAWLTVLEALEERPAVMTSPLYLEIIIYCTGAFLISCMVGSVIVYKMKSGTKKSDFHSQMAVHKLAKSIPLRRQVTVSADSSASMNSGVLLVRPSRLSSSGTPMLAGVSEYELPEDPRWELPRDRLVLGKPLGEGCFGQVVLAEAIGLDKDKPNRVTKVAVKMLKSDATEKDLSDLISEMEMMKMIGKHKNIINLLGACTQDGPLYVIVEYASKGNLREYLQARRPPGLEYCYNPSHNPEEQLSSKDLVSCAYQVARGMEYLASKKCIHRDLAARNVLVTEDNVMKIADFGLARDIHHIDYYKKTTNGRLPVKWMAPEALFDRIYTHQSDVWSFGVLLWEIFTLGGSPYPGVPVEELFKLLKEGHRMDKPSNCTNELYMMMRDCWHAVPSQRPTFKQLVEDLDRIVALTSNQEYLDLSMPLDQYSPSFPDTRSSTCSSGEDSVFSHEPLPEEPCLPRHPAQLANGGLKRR", "assay": "Inhibition of FGFR1 in human SKCO1 cells at 1 uM after 4 hrs using biotin labeled VAVKMLK probe by mass-spectrometric analysis relative to control", "format": "cell-based", "settings": "pooled result: one value given for 4 cell lines, strains, targets or settings"}, "[6]": {"target": "1-phosphatidylinositol 3-phosphate 5-kinase (Homo sapiens) (UniProt Q9Y2I7)", "assay": "Inhibition of PIP5K3 in human SKCO1 cells at 1 uM after 4 hrs using biotin labeled GGKSGAAFYATEDDRFILK probe by mass-spectrometric analysis relative to control", "format": "cell-based", "how_it_was_run": "as §1"}, "[7]": {"target": "Mitogen-activated protein kinase kinase kinase kinase 4 (Homo sapiens) (UniProt O95819)", "sequence (O95819 2-1239 limits assumed)": "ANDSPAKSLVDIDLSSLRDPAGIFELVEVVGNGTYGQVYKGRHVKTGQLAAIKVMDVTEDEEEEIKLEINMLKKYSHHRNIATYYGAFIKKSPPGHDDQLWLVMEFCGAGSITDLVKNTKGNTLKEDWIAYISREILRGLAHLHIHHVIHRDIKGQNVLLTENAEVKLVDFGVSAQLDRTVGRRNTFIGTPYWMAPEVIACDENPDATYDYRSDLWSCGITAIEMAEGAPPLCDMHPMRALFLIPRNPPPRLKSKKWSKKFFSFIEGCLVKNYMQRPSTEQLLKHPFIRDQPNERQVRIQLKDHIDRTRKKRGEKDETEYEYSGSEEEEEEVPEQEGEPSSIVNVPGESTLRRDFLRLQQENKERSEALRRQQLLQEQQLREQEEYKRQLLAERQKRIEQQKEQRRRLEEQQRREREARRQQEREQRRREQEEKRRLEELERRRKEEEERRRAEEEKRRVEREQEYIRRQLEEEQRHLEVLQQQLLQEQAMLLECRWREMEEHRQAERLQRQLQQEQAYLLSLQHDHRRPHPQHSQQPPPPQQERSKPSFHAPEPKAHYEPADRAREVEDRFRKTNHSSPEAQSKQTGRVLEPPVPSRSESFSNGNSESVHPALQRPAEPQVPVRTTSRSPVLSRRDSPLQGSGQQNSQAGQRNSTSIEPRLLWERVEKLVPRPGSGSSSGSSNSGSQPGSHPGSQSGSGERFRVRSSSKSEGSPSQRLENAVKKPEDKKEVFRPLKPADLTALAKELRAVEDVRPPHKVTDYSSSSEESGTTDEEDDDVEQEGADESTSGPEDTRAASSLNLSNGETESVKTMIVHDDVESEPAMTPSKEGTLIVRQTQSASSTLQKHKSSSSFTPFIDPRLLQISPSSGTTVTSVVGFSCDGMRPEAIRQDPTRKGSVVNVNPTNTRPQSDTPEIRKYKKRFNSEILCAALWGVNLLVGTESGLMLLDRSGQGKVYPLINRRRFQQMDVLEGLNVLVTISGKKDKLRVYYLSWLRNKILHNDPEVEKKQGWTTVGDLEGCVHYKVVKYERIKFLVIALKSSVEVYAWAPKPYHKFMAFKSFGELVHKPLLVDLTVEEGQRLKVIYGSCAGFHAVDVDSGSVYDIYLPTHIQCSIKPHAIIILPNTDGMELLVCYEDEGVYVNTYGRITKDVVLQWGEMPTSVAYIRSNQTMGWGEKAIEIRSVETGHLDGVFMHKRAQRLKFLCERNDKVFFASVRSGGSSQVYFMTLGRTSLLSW", "assay": "Inhibition of ZC1/HGK in human SKCO1 cells at 1 uM after 4 hrs using biotin labeled DIKGQNVLLTENAEVK probe by mass-spectrometric analysis relative to control", "format": "cell-based", "settings": "pooled result: one value given for 3 cell lines, strains, targets or settings", "how_it_was_run": "as §1"}, "[8]": {"target": "Interferon-induced, double-stranded RNA-activated protein kinase (Homo sapiens) (UniProt P19525)", "assay": "Inhibition of PKR in human SKCO1 cells at 1 uM after 4 hrs using biotin labeled DLKPSNIFLVDTK probe by mass-spectrometric analysis relative to control", "format": "cell-based", "how_it_was_run": "as §1"}, "[9]": {"target": "eIF-2-alpha kinase GCN2 (Homo sapiens) (UniProt Q9P2K8)", "sequence (Q9P2K8 whole entry, the tested form may be a part)": "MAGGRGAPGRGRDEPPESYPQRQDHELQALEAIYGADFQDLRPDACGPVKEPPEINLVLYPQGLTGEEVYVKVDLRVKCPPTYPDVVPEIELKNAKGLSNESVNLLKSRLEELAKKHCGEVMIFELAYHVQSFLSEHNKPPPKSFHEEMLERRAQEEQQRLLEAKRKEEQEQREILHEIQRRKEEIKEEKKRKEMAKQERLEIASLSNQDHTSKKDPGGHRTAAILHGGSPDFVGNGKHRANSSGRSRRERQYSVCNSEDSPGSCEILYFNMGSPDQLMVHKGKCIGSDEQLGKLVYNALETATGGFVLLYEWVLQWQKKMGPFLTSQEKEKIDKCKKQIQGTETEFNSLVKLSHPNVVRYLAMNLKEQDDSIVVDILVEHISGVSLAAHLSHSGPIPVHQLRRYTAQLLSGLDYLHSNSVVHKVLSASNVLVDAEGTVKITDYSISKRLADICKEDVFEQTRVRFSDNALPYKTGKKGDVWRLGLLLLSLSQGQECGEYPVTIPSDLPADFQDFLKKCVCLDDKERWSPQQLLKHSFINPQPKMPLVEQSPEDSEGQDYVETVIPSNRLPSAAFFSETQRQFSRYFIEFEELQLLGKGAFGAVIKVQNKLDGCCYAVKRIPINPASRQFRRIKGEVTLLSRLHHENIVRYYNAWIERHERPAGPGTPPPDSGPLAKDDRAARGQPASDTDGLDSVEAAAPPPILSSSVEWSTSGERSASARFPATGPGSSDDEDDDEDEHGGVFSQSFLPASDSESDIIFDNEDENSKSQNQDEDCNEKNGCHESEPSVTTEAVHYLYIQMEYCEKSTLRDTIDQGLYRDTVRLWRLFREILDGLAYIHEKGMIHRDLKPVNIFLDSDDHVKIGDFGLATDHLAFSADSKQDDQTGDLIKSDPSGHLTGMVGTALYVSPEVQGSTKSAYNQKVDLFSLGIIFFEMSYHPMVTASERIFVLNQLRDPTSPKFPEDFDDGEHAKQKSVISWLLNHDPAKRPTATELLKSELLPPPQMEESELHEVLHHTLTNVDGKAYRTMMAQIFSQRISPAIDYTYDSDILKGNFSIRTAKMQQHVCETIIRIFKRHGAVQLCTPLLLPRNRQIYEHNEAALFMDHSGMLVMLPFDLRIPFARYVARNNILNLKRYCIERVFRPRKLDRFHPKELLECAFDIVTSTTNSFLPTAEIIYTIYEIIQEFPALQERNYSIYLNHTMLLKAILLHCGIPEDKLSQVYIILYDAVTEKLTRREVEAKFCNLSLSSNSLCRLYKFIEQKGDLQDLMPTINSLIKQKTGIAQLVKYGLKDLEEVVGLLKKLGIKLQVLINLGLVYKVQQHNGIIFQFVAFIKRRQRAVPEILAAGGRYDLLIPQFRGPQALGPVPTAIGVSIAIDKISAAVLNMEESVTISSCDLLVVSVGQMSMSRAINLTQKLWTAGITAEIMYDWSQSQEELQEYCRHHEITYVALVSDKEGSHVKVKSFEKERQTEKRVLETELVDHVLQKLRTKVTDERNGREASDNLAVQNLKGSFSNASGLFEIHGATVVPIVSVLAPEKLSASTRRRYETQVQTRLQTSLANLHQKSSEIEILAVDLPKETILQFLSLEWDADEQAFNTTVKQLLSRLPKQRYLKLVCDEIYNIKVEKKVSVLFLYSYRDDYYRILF", "assay": "Inhibition of GCN2 domain2 in human SKCO1 cells at 1 uM after 4 hrs using biotin labeled DLKPVNIFLDSDDHVK probe by mass-spectrometric analysis relative to control", "format": "cell-based"}, "[10]": {"target": "T2, Mitogen-activated protein kinase kinase kinase 7 (Homo sapiens) (UniProt O43318)", "T2 sequence (whole entry)": "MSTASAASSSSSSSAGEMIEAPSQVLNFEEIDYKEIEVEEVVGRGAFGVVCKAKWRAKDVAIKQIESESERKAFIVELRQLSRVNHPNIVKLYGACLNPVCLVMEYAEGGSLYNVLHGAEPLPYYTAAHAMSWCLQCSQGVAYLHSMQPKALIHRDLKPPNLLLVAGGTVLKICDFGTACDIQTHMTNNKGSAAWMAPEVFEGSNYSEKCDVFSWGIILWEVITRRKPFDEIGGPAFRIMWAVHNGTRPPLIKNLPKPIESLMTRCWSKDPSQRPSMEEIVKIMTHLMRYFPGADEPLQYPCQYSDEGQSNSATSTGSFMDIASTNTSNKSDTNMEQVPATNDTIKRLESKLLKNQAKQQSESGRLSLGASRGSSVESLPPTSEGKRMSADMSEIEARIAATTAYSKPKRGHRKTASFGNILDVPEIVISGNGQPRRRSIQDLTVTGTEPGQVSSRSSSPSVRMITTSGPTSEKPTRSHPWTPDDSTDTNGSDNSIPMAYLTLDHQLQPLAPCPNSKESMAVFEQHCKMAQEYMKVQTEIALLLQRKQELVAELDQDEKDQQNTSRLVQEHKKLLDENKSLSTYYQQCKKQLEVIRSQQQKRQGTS", "settings": "1 uM"}, "[11]": {"target": "Ribosomal protein S6 kinase alpha-1 (Homo sapiens) (UniProt Q15418)", "sequence (Q15418 whole entry, the tested form may be a part)": "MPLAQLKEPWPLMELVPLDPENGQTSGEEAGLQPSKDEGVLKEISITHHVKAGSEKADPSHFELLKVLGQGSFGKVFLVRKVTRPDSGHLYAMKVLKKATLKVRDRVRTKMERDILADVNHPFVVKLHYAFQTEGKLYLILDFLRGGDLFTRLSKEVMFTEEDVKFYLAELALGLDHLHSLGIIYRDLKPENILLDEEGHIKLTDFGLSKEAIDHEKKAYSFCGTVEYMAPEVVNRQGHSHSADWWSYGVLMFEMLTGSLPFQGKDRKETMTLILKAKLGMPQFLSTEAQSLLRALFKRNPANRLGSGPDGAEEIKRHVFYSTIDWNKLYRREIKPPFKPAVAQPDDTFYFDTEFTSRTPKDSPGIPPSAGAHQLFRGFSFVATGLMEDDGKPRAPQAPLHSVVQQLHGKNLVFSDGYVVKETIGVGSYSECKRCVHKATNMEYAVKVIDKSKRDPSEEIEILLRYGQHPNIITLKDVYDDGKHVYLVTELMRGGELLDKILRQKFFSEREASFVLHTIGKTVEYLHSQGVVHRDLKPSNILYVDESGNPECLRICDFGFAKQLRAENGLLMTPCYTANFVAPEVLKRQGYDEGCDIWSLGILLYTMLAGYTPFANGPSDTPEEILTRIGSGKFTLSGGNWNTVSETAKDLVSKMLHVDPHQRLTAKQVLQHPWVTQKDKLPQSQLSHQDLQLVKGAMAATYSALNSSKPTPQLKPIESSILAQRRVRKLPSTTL", "assay": "Inhibition of RSK1 domain1 in human SKCO1 cells at 1 uM after 4 hrs using biotin labeled LTDFGLSKEAIDHEKK probe by mass-spectrometric analysis relative to control", "format": "cell-based", "how_it_was_run": "as §1"}}, "data": [{"smiles": "C=CC(=O)Nc1ccccc1Oc1nc(Nc2cnn(CCOC)c2)ncc1Cl", "values": [{"measurement": "inhibition", "setting": "[1]", "result": 10.4, "unit": "%"}, {"measurement": "inhibition", "setting": "[2]", "result": 33.1, "unit": "%"}, {"measurement": "inhibition", "setting": "[3]", "result": 9.6, "unit": "%"}, {"measurement": "inhibition", "setting": "[4]", "result": 0.2, "unit": "%"}, {"measurement": "inhibition", "setting": "[5]", "result": 7.6, "unit": "%"}, {"measurement": "inhibition", "setting": "[6]", "result": 54.1, "unit": "%"}, {"measurement": "inhibition", "setting": "[7]", "result": 20.9, "unit": "%"}, {"measurement": "inhibition", "setting": "[8]", "result": 2.5, "unit": "%"}, {"measurement": "inhibition", "setting": "[9]", "result": 1.2, "unit": "%"}, {"measurement": "inhibition", "setting": "[10]", "result": 31.2, "unit": "%"}, {"measurement": "inhibition", "setting": "[11]", "result": 33.5, "unit": "%"}]}, {"smiles": "C=CC(=O)Nc1ccccc1Nc1nc(Nc2ccc(N3CCN(C)CC3)cc2)ncc1Cl", "values": [{"measurement": "inhibition", "setting": "[1]", "result": 24.5, "unit": "%"}, {"measurement": "inhibition", "setting": "[2]", "result": 18.7, "unit": "%"}, {"measurement": "inhibition", "setting": "[3]", "result": 13.1, "unit": "%"}, {"measurement": "inhibition", "setting": "[4]", "result": 76, "unit": "%"}, {"measurement": "inhibition", "setting": "[5]", "result": 33.7, "unit": "%"}, {"measurement": "inhibition", "setting": "[6]", "result": 61.5, "unit": "%"}, {"measurement": "inhibition", "setting": "[7]", "result": 6.8, "unit": "%"}, {"measurement": "inhibition", "setting": "[8]", "result": 2.6, "unit": "%"}, {"measurement": "inhibition", "setting": "[9]", "result": 14.6, "unit": "%"}, {"measurement": "inhibition", "setting": "[10]", "result": 90.3, "unit": "%"}, {"measurement": "inhibition", "setting": "[11]", "result": 56.2, "unit": "%"}]}, {"smiles": "COc1cc(O)c2c(c1)/C=C/C[C@H](O)[C@H](O)C(=O)/C=C\\C[C@H](C)OC2=O", "values": [{"measurement": "inhibition", "setting": "[1]", "result": 39.8, "unit": "%"}, {"measurement": "inhibition", "setting": "[2]", "result": 30, "unit": "%"}, {"measurement": "inhibition", "setting": "[3]", "result": 39.4, "unit": "%"}, {"measurement": "inhibition", "setting": "[4]", "result": 33.6, "unit": "%"}, {"measurement": "inhibition", "setting": "[5]", "result": 18.4, "unit": "%"}, {"measurement": "inhibition", "setting": "[6]", "result": 64.9, "unit": "%"}, {"measurement": "inhibition", "setting": "[7]", "result": 15.1, "unit": "%"}, {"measurement": "inhibition", "setting": "[8]", "result": -6.6, "unit": "%"}, {"measurement": "inhibition", "setting": "[9]", "result": -6.1, "unit": "%"}, {"measurement": "inhibition", "setting": "[10]", "result": 90, "unit": "%"}, {"measurement": "inhibition", "setting": "[11]", "result": 54.5, "unit": "%"}]}]}
